Experimental data of several laboratories.
Lines come from different studies, so protocols differ.
BRAF V600E: Serine/threonine-protein kinase B-raf (BRAF, Homo sapiens, UniProt P15056, V600E)
BRAF: Serine/threonine-protein kinase B-raf (BRAF, Homo sapiens, UniProt P15056)

target | effect on | mode | method | tested at | inhibition [%] | Compound
BRAF V600E | enzyme activity | inhibitor | ATP luminescence | 0.1 µM | 54 | Cc1ccc(C(CS(=O)(=O)c2ccccc2)=NNC2=NC(=O)C(=NNc3ccccc3)S2)cc1
BRAF | enzyme activity | inhibitor | – | 1 µM | 2 | CN1CC(Oc2cnc(C#N)cc2-c2ccn3nc(NC(=O)C4CC4)cc3c2)C1
BRAF V600E | enzyme activity | inhibitor | – | 1 µM | 18 | COc1cc(-c2cc(-c3ccc(N4CCNCC4)cc3)cnc2N)cc(OC)c1OC
BRAF | enzyme activity | inhibitor | – | 10 µM | 1 | CS(=O)(=O)Nc1cccc(-c2csc(NC(=O)CSc3nc4nccnc4c(=O)n3CCc3ccccc3)n2)c1
BRAF | cell-free assay | – | TR-FRET | 1 µM | ≤ 15 | CCOc1cc(-c2nncn2C)ccc1Nc1ncc2cc(C)nc(NCC(C)(C)C)c2n1
BRAF V600E | enzyme activity | inhibitor | – | 10 µM | -2 | O=C(CSc1nc2nccnc2c(=O)n1CCc1ccccc1)Nc1nccs1
BRAF V600E | enzyme activity | inhibitor | ATP luminescence | 10 nM | 31 | Cc1ccc(C(CS(=O)(=O)c2ccccc2)=NNC(N)=S)cc1
BRAF | enzyme activity | inhibitor | radiometric | 2 µM | 35.1 | Cn1cncc1C1=CN(c2ncnc3[nH]cnc23)CCS1
BRAF V600E | enzyme activity | inhibitor | ATP luminescence | 10 nM | 29 | Cc1ccc(N=Nc2sc(NN=C(CS(=O)(=O)c3ccccc3)c3ccc(C)cc3)nc2C)cc1
BRAF | enzyme activity | inhibitor | – | 0.1 µM | 18 | COc1cc2nccc(Oc3ccc(NC(=O)c4c5n(n(-c6ccc(F)cc6)c4=O)CCCC5)cc3)c2cc1OC
BRAF | enzyme activity | inhibitor | FRET | 1 µM | 1 | CN(C)C1CCN(CC#Cc2nn(C3CCCC3)c3nc(NCc4ccccc4)ncc23)C1 (stereo not drawn)
BRAF | enzyme activity | inhibitor | – | 1 µM | 7 | COc1cc2ncnc(Nc3ccc(Oc4ccccc4)cc3C)c2cc1OC
